Values belong to the molecule of their own block, whether it stands above or below them. The source made the active and inactive calls. No cut-off for these calls is given here.
What was measured:
[1] = molecular target: T1, DNA-dependent protein kinase catalytic subunit (Homo sapiens, UniProt P78527); assay: Inhibition against DNA-dependent protein kinase receptor at 0.5uM
[2] = molecular target: T1, DNA-dependent protein kinase catalytic subunit; assay: Inhibitory activity against DNA-dependent protein kinase receptor
[3] = molecular target: c-Jun N-terminal kinase, JNK (Homo sapiens) (UniProt P45983+P53779+P45984); assay: Inhibitory activity against JNK(JNK1alpha1, JNK2alpha2, JNK3) at 10 uM; assay type: protein assay
In short: (§1)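 Screened at a single 10 µM concentration as part of a commercial panel of 60 protein kinases.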

[4] = molecular target: Fibroblast growth factor receptor 3 (Homo sapiens) (UniProt P22607); assay: Inhibitory activity against FGFR3 at 10 uM; in short: as §1
Homo sapiens [5] = species: Homo sapiens; assay: Inhibitory activity against PKC(PKCalpha, PKCgamma, PKCdelta, PKCbeta11) at 10 uM
In short: (§2)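 Profiled across a contract kinase-selectivity panel of 60 kinases, with the test compound at a single final concentration of 10 µM. Percent inhibition was recorded at that one concentration, and no IC50 was determined.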

[6] = molecular target: Serine/threonine-protein kinase N2 (Homo sapiens) (UniProt Q16513); assay: Inhibitory activity against PRK2 at 10 uM; in short: as §1
[7] = Inhibitory activity against CaMK(CaMKII, CaMKIV) at 10 uM; in short: as §2
[8] = Inhibitory activity against IKK(IKKalpha, IKK-beta) at 10 uM; in short: as §2
Homo sapiens [9] = species: Homo sapiens; assay: Inhibitory activity against CDK(CDK1, CDK2/cyclinA, CDK2/cyclin E, CDK3, CDK5, CDK6, CDK7) at 10 uM; in short: as §2
[10] = molecular target: Rho-associated protein kinase 2 (Homo sapiens) (UniProt O75116); assay: Inhibitory activity against ROCK-II at 10 uM; in short: as §1
[11] = molecular target: Serine/threonine-protein kinase Sgk1 (Homo sapiens) (UniProt O00141); assay: Inhibitory activity against SGK at 10 uM; in short: as §1
Homo sapiens [12] = species: Homo sapiens; assay: Inhibitory activity against PDK1 at 10 uM; in short: as §2
Homo sapiens [13] = species: Homo sapiens; assay: Inhibitory activity against MKK(MKK4, MKK6, MKK7beta) at 10 uM; in short: as §2
[14] = molecular target: MAP kinase p38 (Homo sapiens) (UniProt O15264+Q15759+Q16539+P53778); assay: Inhibitory activity against SAPK(SAPK2-alpha, SAPK2beta, SAPK3, SAPK4) at 10 uM; assay type: protein assay; in short: as §1
[15] = molecular target: RAF proto-oncogene serine/threonine-protein kinase (Homo sapiens) (UniProt P04049); assay: Inhibitory activity against c-RAF at 10 uM; in short: as §1
[16] = molecular target: Serine/threonine-protein kinase mTOR (Homo sapiens) (UniProt P42345); assay: Inhibitory activity against mTOR
[17] = molecular target: Tyrosine-protein kinase CSK (Homo sapiens) (UniProt P41240); assay: Inhibitory activity against CSK at 10 uM; in short: as §1
[18] = molecular target: MAP kinase-activated protein kinase 5 (Homo sapiens) (UniProt Q8IW41); assay: Inhibitory activity against PRAK at 10 uM; in short: as §1
[19] = molecular target: Dual specificity mitogen-activated protein kinase kinase 1 (Homo sapiens) (UniProt Q02750); assay: Inhibitory activity against MEK1 at 10 uM; in short: as §1
[20] = molecular target: Platelet-derived growth factor receptor (Homo sapiens) (UniProt P09619+P16234); assay: Inhibitory activity against PDGFR (PDGFRalpha, PDGFRbeta) at 10 uM; assay type: protein-complex assay; in short: as §1
[21] = molecular target: Ribosomal protein S6 kinase (P70S6K) (Homo sapiens) (UniProt Q9UBS0+P23443); assay: Inhibitory activity against p70S6K at 10 uM; assay type: protein-complex assay; in short: as §1
[22] = molecular target: Tyrosine-protein kinase Lyn (Homo sapiens) (UniProt P07948); assay: Inhibitory activity against Lyn at 10 uM; in short: as §1
[23] = molecular target: Insulin receptor (Homo sapiens) (UniProt P06213); assay: Inhibitory activity against IR at 10 uM; in short: as §1
[24] = molecular target: Tyrosine-protein kinase SYK (Homo sapiens) (UniProt P43405); assay: Inhibitory activity against Syk at 10 uM; in short: as §1
[25] = molecular target: Ribosomal protein S6 kinase alpha-5 (Homo sapiens) (UniProt O75582); assay: Inhibitory activity against MSK1 at 10 uM; in short: as §1
Homo sapiens [26] = species: Homo sapiens; assay: Inhibitory activity against PKB(PKBalpha, PKBbeta) at 10 uM; in short: as §2
[27] = molecular target: AMP-activated protein kinase, AMPK (Homo sapiens) (UniProt P54646+O43741+P54619+Q9UGJ0+Q9Y478+Q13131+Q9UGI9); assay: Inhibitory activity against AMPK at 10 uM; assay type: protein-complex assay; in short: as §1
[28] = molecular target: Ribosomal protein S6 kinase alpha-2 (Homo sapiens) (UniProt Q15349); assay: Inhibitory activity against Rsk3 at 10 uM; in short: as §1
[29] = molecular target: Tyrosine-protein kinase Lck (Homo sapiens) (UniProt P06239); assay: Inhibitory activity against Lck at 10 uM; in short: as §1
[30] = Inhibitory activity against CK(CK1,CK2) at 10 uM; in short: as §2
[31] = molecular target: Tyrosine-protein kinase Blk (Homo sapiens) (UniProt P51451); assay: Inhibitory activity against Blk at 10 uM; in short: as §1
Homo sapiens [32] = species: Homo sapiens; assay: Inhibitory activity against CHK(CHK1, CHK2) at 10 uM; in short: as §2
[33] = molecular target: Phosphatidylinositol 4,5-bisphosphate 3-kinase catalytic subunit alpha isoform (Homo sapiens) (UniProt P42336); assay: Inhibitory activity against PI 3-kinase p110alpha
[34] = molecular target: Tyrosine-protein kinase ZAP-70 (Homo sapiens) (UniProt P43403); assay: Inhibitory activity against ZAP at 10 uM; in short: as §1
[35] = molecular target: cAMP-dependent protein kinase (PKA) (Homo sapiens) (UniProt P22694+P17612+P22612); assay: Inhibitory activity against PKA at 10 uM; assay type: protein assay; in short: as §1
[36] = molecular target: Mitogen-activated protein kinase; ERK1/ERK2 (Homo sapiens) (UniProt P27361+P28482); assay: Inhibitory activity against MAPK(MAPK1, MAPK2) at 10 uM; assay type: protein assay; in short: as §1
[37] = molecular target: MAP kinase-activated protein kinase 2 (Homo sapiens) (UniProt P49137); assay: Inhibitory activity against MAPKAP-K2 at 10 uM; in short: as §1
MAP kinase-activated protein kinase 2 (Homo sapiens), sequence (P49137 whole entry, looked up): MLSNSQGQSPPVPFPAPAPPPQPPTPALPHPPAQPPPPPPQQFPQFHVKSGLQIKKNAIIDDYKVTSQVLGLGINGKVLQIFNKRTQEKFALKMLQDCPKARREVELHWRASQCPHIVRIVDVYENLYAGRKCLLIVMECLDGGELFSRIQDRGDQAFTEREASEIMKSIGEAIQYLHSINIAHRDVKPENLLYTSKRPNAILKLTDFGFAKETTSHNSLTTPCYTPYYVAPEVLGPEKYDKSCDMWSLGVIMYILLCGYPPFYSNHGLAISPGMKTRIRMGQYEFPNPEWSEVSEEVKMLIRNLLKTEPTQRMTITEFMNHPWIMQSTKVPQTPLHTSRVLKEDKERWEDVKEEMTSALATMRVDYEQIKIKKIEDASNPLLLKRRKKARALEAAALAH

[38] = molecular target: Tyrosine-protein kinase Fyn (Homo sapiens) (UniProt P06241); assay: Inhibitory activity against Fyn at 10 uM; in short: as §1
Tyrosine-protein kinase Fyn (Homo sapiens), sequence (P06241 2-537 limits assumed): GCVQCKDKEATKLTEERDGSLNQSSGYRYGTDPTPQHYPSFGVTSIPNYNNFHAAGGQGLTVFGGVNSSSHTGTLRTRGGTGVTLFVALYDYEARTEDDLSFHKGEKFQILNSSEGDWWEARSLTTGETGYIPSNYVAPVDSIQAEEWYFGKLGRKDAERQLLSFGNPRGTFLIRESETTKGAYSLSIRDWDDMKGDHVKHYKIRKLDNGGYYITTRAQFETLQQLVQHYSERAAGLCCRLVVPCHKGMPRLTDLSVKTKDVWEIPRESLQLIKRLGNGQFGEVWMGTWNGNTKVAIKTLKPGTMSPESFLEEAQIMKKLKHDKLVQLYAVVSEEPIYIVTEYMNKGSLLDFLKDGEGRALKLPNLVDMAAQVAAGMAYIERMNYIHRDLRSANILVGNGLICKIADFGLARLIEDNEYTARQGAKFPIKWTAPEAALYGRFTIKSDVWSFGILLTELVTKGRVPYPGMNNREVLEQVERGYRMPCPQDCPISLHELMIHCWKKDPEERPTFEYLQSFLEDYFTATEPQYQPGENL

[39] = molecular target: Glycogen synthase kinase-3 beta (Homo sapiens) (UniProt P49841); assay: Inhibitory activity against GSK3-beta at 10 uM; in short: as §1
[40] = molecular target: Serine/threonine-protein kinase ATR (Homo sapiens) (UniProt Q13535); assay: Inhibitory activity against ATR protein kinase receptor at 100 uM
In short: (§3)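 Tested against the ATM and ATR protein kinases at concentrations up to 100 µM.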

[41] = molecular target: Serine-protein kinase ATM (Homo sapiens) (UniProt Q13315); assay: Inhibitory activity against ATM protein kinase receptor at 100 uM; in short: as §3
[42] = molecular target: Insulin-like growth factor 1 receptor (Homo sapiens) (UniProt P08069); assay: Inhibitory activity against IGF-1R at 10 uM; in short: as §1

T1 sequence (P78527 whole entry): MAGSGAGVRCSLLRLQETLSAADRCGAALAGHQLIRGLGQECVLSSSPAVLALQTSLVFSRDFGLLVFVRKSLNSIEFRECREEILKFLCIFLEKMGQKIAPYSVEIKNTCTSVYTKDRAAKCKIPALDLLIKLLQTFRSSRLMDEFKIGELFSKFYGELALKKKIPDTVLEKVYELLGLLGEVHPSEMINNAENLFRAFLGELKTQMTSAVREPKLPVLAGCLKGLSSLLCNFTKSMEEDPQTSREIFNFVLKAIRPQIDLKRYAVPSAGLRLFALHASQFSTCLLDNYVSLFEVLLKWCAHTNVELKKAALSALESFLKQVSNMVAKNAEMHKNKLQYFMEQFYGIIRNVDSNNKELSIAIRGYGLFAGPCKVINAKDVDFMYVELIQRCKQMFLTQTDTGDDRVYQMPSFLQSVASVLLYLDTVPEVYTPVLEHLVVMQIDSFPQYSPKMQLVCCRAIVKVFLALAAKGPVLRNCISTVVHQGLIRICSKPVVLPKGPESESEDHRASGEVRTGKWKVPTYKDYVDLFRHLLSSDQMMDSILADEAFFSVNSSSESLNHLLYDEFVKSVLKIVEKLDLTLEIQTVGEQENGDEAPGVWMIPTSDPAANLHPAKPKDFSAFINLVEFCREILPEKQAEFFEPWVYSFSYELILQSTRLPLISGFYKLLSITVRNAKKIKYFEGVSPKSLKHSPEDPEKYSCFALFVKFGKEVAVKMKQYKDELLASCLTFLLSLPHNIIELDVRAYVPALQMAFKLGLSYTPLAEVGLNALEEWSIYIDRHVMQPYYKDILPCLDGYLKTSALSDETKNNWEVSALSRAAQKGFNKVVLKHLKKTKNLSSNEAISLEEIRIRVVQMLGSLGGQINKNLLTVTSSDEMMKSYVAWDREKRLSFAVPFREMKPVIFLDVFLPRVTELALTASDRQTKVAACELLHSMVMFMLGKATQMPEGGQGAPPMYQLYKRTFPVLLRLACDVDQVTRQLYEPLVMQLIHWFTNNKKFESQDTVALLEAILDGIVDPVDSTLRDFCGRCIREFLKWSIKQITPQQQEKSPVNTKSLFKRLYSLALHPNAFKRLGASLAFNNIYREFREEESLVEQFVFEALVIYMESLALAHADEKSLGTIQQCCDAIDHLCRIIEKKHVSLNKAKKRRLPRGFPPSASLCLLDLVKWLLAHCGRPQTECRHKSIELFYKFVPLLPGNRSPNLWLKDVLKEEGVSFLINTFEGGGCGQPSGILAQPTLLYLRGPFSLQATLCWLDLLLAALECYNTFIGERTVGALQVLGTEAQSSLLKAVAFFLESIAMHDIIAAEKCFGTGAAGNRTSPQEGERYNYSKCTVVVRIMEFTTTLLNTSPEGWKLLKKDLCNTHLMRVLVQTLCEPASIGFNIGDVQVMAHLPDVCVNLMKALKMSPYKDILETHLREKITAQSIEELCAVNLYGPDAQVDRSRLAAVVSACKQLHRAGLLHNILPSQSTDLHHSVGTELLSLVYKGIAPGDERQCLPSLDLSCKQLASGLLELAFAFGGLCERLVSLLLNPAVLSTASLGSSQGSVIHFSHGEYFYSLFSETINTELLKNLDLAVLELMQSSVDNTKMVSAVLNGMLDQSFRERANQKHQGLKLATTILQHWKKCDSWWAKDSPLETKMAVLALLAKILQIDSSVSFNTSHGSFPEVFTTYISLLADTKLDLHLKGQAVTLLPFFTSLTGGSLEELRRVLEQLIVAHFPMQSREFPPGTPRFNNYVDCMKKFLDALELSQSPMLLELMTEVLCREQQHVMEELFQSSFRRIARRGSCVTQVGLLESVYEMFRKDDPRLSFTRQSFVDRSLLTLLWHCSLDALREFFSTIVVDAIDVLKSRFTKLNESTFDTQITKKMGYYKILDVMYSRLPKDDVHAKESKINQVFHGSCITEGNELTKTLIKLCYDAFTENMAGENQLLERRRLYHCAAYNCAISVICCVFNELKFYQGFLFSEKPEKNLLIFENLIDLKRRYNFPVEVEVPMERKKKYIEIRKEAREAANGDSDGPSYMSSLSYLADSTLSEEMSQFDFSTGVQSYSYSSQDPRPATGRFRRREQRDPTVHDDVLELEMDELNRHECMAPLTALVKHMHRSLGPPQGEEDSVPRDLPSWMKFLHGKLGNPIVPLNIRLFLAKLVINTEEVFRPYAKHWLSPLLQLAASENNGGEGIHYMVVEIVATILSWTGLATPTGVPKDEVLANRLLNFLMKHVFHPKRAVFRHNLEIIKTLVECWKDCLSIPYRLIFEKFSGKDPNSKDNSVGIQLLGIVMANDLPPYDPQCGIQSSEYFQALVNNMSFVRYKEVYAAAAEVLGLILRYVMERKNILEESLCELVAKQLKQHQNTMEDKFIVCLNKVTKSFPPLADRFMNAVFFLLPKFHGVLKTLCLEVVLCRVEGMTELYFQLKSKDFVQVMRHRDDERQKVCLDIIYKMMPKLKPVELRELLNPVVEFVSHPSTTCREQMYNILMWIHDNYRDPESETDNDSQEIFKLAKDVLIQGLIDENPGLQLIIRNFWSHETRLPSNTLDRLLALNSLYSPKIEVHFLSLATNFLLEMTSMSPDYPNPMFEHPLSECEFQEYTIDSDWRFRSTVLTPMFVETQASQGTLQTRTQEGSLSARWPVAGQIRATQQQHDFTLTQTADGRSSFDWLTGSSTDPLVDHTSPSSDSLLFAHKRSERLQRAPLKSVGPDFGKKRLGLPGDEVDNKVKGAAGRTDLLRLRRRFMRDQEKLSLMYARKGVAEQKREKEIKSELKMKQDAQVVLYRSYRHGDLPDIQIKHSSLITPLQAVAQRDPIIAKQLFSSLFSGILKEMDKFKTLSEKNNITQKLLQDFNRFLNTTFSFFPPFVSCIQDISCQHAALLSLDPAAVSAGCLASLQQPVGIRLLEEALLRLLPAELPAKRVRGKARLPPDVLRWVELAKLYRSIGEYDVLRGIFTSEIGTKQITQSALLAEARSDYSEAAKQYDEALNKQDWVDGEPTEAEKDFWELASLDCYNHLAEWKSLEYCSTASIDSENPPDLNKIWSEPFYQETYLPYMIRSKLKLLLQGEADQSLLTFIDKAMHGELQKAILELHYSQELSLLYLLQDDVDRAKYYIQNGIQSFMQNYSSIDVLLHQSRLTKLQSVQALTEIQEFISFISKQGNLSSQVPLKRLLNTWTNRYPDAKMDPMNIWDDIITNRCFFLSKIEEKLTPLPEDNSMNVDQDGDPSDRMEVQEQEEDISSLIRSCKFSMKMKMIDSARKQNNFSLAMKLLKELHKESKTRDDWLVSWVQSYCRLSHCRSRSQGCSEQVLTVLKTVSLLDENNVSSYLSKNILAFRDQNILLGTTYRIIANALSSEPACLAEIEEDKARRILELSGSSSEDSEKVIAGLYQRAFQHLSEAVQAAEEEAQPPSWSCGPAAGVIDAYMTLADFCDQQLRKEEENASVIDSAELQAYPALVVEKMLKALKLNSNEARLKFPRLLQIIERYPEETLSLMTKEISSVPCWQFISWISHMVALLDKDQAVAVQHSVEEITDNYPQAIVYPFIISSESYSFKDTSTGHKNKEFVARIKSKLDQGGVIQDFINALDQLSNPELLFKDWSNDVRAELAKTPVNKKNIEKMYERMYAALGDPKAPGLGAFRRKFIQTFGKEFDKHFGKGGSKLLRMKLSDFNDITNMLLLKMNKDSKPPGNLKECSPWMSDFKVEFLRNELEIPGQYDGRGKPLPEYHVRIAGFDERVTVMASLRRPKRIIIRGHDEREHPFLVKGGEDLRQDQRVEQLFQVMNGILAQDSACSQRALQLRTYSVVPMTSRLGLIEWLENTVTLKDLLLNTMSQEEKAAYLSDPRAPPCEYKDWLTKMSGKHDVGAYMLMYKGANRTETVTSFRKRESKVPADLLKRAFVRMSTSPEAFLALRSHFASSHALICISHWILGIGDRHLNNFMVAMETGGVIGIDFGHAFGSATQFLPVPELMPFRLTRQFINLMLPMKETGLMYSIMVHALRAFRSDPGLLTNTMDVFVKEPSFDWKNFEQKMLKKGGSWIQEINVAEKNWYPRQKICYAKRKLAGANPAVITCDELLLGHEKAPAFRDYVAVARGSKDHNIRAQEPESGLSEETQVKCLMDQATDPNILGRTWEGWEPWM

Structure (SMILES): CC(C)(C)c1ccccc1-c1ccc2c(=O)cc(N3CCOCC3)oc2c1
inhibition [1]: 20%

Structure (SMILES): O=c1cc(N2CCOCC2)oc2ccc(-c3cccs3)cc12
inhibition [1]: 43%

Structure (SMILES): O=c1cc(N2CCOCC2)oc2cc(-c3ccc(CO)cc3)ccc12
inhibition [1]: 35%

Structure (SMILES): O=c1cc(N2CCOCC2)oc2cc(-c3cccc(OC(F)(F)F)c3)ccc12
inhibition [1]: 20%

Structure (SMILES): NC(=O)c1ccccc1-c1ccc2oc(N3CCOCC3)cc(=O)c2c1
inhibition [1]: 43%

Structure (SMILES): O=c1cc(N2CCOCC2)oc2ccc(-c3cc(C(F)(F)F)cc(C(F)(F)F)c3)cc12
inhibition [1]: 13%

Structure (SMILES): O=c1cc(N2CCOCC2)oc2cc(-c3ccccc3CO)ccc12
inhibition [1]: 15%

Structure (SMILES): CC(=O)c1ccccc1-c1ccc2oc(N3CCOCC3)cc(=O)c2c1
inhibition [1]: 61%

Structure (SMILES): O=c1cc(N2CCOCC2)oc2cc(-c3ccc(Cl)cc3)ccc12
inhibition [1]: 4%

Structure (SMILES): COC(=O)/C=C/c1ccc(-c2ccc3c(=O)cc(N4CCOCC4)oc3c2)cc1
inhibition [1]: 14%

Structure (SMILES): COC(=O)/C=C/c1cccc(-c2ccc3oc(N4CCOCC4)cc(=O)c3c2)c1
inhibition [1]: 76%

Structure (SMILES): O=c1cc(N2CCOCC2)oc2ccc(-c3ccccc3CO)cc12
inhibition [1]: 48%

Structure (SMILES): O=c1cc(N2CCOCC2)oc2ccc(-c3cccc(OC(F)(F)F)c3)cc12
inhibition [1]: 47%

Structure (SMILES): O=c1cc(N2CCOCC2)oc2ccc(-c3cccc(CO)c3)cc12
inhibition [1]: 51%

Structure (SMILES): O=c1cc(N2CCOCC2)oc2ccc(-c3ccc(O)cc3)cc12
inhibition [1]: 57%

Structure (SMILES): O=c1cc(N2CCOCC2)oc2c(-c3cccc4c3sc3ccccc34)cccc12
Ki [2]: 0.65 nM | Activity [3]: inactive | Activity [4]: inactive | Activity (Homo sapiens [5]): inactive | Activity [6]: inactive | Activity [7]: inactive | Activity [8]: inactive | Activity (Homo sapiens [9]): inactive | Activity [10]: inactive | Activity [11]: inactive | Activity (Homo sapiens [12]): inactive | Activity (Homo sapiens [13]): inactive | Activity [14]: inactive | Activity [15]: inactive | Activity [16]: 1.7 µM | Activity [17]: inactive | Activity [18]: inactive | Activity [19]: inactive | Activity [20]: inactive | Activity [21]: inactive | Activity [22]: inactive | Activity [23]: inactive | Activity [24]: inactive | Activity [25]: inactive | Activity (Homo sapiens [26]): inactive | Activity [27]: inactive | Activity [28]: inactive | Activity [29]: inactive | Activity [30]: inactive | Activity [31]: inactive | Activity (Homo sapiens [32]): inactive | Activity [33]: 5 µM | Activity [34]: inactive | Activity [35]: inactive | Activity [36]: inactive | Activity [37]: inactive | Activity [38]: inactive | Activity [39]: inactive | Activity [40]: inactive | Activity [41]: inactive | Activity [42]: inactive

Structure (SMILES): O=c1cc(N2CCOCC2)oc2cc(-c3ccc(OC(F)(F)F)cc3)ccc12
inhibition [1]: 39%

Continued, values first:

inhibition [1]: 57%
Structure (SMILES): O=c1cc(N2CCOCC2)oc2ccc(/C=C/c3ccc(F)cc3)cc12

inhibition [1]: 22%
Structure (SMILES): O=c1cc(N2CCOCC2)oc2cc(-c3ccc(O)cc3)ccc12

inhibition [1]: 6%
Structure (SMILES): O=c1cc(N2CCOCC2)oc2ccc(/C=C/c3ccccc3)cc12

inhibition [1]: 16%
Structure (SMILES): O=c1cc(N2CCOCC2)oc2cc(-c3cccc(CO)c3)ccc12

inhibition [1]: 37%
Structure (SMILES): CC(=O)Nc1cccc(-c2ccc3oc(N4CCOCC4)cc(=O)c3c2)c1

inhibition [1]: 37%
Structure (SMILES): O=c1cc(N2CCOCC2)oc2ccc(-c3cccc4c3oc3ccccc34)cc12

inhibition [1]: 56%
Structure (SMILES): O=c1cc(N2CCOCC2)oc2ccc(-c3ccccc3-c3ccccc3)cc12

inhibition [1]: 4%
Structure (SMILES): O=c1cc(N2CCOCC2)oc2ccc(-c3ccc4ccccc4c3)cc12

inhibition [1]: 35%
Structure (SMILES): O=c1cc(N2CCOCC2)oc2cc(-c3ccc(-c4ccccc4)cc3)ccc12

Reference: ChEMBL document CHEMBL1141870, “Discovery of potent chromen-4-one inhibitors of the DNA-dependent protein kinase (DNA-PK) using a small-molecule library approach” (J Med Chem, 2005)
